Laboratory results: ChEMBL document CHEMBL1828575, “Design, synthesis and antiproliferative activities of biarylolefins based on polyhydroxylated and carbohydrate scaffolds” (Eur J Med Chem, 2011)

Columns and labels:
Assay type in all cases: functional
NCI/ADR-RES [1] = experiment: Cytotoxicity against human NCI/ADR-RES cells assessed as cellular growth at 10 uM after 48 hrs by SRB assay
Outline: (§1)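 NCI-60 panel lines grown in RPMI 1640 with 5% FBS and 2 mM L-glutamine. Plated at 5000–40,000 cells/well and preincubated 24 h at 37 °C, 5% CO₂, with time-zero plates fixed in TCA. Compounds, dissolved in DMSO and diluted in medium, were applied for 48 h. Cells were TCA-fixed (10% final for adherent, 16% for suspension) and stained with 0.4% SRB in 1% acetic acid. Dye was solubilised in 10 mM Tris base and read at 515 nm; growth was expressed as a percentage of untreated control.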

EKVX = experiment: Antitumor activity against human EKVX cells after 48 hrs by SRB assay
Outline: (§2)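 NCI60 panel in RPMI 1640 with 5% FBS and 2 mM L-glutamine. Cells were plated at 5000–40,000/well by doubling time, held 24 h, then time-zero plates were TCA-fixed. Five concentrations (10-fold or half-log dilutions of DMSO stocks) were applied for 48 h at 37 °C, 5% CO2. Cells were fixed with cold TCA (10% final adherent, 16% suspension) and stained with 0.4% SRB. Bound dye was dissolved in 10 mM Tris and read at 515 nm. GI50, TGI and LC50 were calculated per line.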

OVCAR-3 [2] = experiment: Cytotoxicity against human OVCAR3 cells assessed as cellular growth at 10 uM after 48 hrs by SRB assay; outline: as §1
KM12 = experiment: Antitumor activity against human KM12 cells after 48 hrs by SRB assay; conditions: KM12, 48 h; outline: as §2
OVCAR-3 [3] = experiment: Antitumor activity against human OVCAR3 cells after 48 hrs by SRB assay; conditions: OVCAR-3, 48 h; outline: as §2
SNB-75 [4] = experiment: Antitumor activity against human SNB75 cells after 48 hrs by SRB assay; conditions: SNB-75, 48 h
Outline: (§3)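 NCI60 panel cells grown in RPMI 1640 with 5% FBS and 2 mM L-glutamine, plated at 5000–40,000 cells/well and preincubated 24 h at 37 °C, 5% CO₂. Compound was added from DMSO at five concentrations, 10-fold or 1/2 log dilutions, then incubated 48 h.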

HCT-116 = experiment: Antitumor activity against human HCT116 cells after 48 hrs by SRB assay; conditions: HCT-116, 48 h; outline: as §2
M14 = experiment: Cytotoxicity against human M14 cells assessed as cellular growth at 10 uM after 48 hrs by SRB assay
Outline: (§4)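 NCI60 single-dose screen of cells in RPMI 1640 with 5% FBS and 2 mM L-glutamine, preincubated 24 h at 37 °C, 5% CO₂. Cells were then exposed 48 h to compound added from DMSO stock. TCA-fixed, stained with 0.4% SRB in 1% acetic acid, dye solubilised in 10 mM Tris base and read at 515 nm. Growth is given as percent of untreated control.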

HL-60(TB) = experiment: Antitumor activity against human HL-60(TB) cells after 48 hrs by SRB assay; conditions: HL-60, 48 h
Outline: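 NCI60 screen: cells grown in RPMI 1640 with 5% FBS and 2 mM L-glutamine, plated at 5000–40,000 cells/well by doubling time, preincubated 24 h at 37 °C with 5% CO2. Compounds were diluted from DMSO stocks and given for 48 h, at five concentrations for dose response. A time-zero plate was TCA-fixed. Cells were TCA-fixed, stained with 0.4% SRB and read at 515 nm, with growth expressed relative to untreated controls.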

SF-268 = experiment: Cytotoxicity against human SF268 cells assessed as cellular growth at 10 uM after 48 hrs by SRB assay; outline: as §1
DU-145 = experiment: Cytotoxicity against human DU145 cells assessed as cellular growth at 10 uM after 48 hrs by SRB assay; outline: as §4
SK-MEL-28 = experiment: Antitumor activity against human SK-MEL-28 cells after 48 hrs by SRB assay; conditions: SK-MEL-28, 48 h; outline: as §3
NCI/ADR-RES [5] = experiment: Antitumor activity against human NCI/ADR-RES cells after 48 hrs by SRB assay; outline: as §2
MDA-MB-435 [6] = experiment: Cytotoxicity against human MDA-MB-435 cells assessed as cellular growth at 10 uM after 48 hrs by SRB assay; outline: as §1
LOX IMVI = experiment: Antitumor activity against human LOXIMVI cells after 48 hrs by SRB assay; outline: as §2
Malme-3M = experiment: Antitumor activity against human MALME-3M cells after 48 hrs by SRB assay; outline: as §2
U-251 = experiment: Antitumor activity against human U251 cells after 48 hrs by SRB assay; conditions: U-251, 48 h; outline: as §3
NCI-H460 = experiment: Cytotoxicity against human NCI-H460 cells assessed as cellular growth at 10 uM after 48 hrs by SRB assay; outline: as §1
OVCAR-8 = experiment: Antitumor activity against human OVCAR8 cells after 48 hrs by SRB assay; conditions: OVCAR-8, 48 h; outline: as §2
MDA-MB-435 [7] = experiment: Antitumor activity against human MDA-MB-435 cells after 48 hrs by SRB assay; conditions: MDA-MB-435, 48 h; outline: as §2
OVCAR-4 = experiment: Antitumor activity against human OVCAR4 cells after 48 hrs by SRB assay; conditions: OVCAR-4, 48 h; outline: as §2
CAKI-1 = experiment: Cytotoxicity against human Caki1 cells assessed as cellular growth at 10 uM after 48 hrs by SRB assay; outline: as §4
SNB-75 [8] = experiment: Cytotoxicity against human SNB75 cells assessed as cellular growth at 10 uM after 48 hrs by SRB assay; outline: as §1
[9] = read-out: LC50 (the source's name)
[10] = read-out: pLC50 (the source's name) (converted)

With `COc1ccc(/C(=C2\O[C@@H]([C@H]3COC(C)(C)O3)[C@H]3OC(C)(C)O[C@@H]23)c2cc(OC)c(OC)c(OC)c2)cc1O` the Activity (NCI/ADR-RES [1]) was -10.52%, the GI50 (EKVX; read-out: GI50) was 37.4 µM and the CC50 (EKVX; [9]) was greater than 100 µM. For the same compound, the TGI (EKVX; read-out: TGI) was greater than 100 µM, the GI50 (EKVX; read-out: pGI50 (converted)) was 37.2 µM and the CC50 (EKVX; [10]) was greater than 100 µM. It also gave a TGI (EKVX; read-out: pTGI) greater than 100 µM, an Activity (OVCAR-3 [2]) of 58.27% and a GI50 (KM12) of 4.1 µM. For the same compound, the LC50 (KM12) was 72.9 µM, the TGI (KM12) was 17.8 µM and the GI50 (OVCAR-3 [3]) was 2.39 µM. It also gave a TGI (OVCAR-3 [3]) of 5.67 µM, a CC50 (OVCAR-3 [3]; [9]) of 21.7 µM and a GI50 (SNB-75 [4]) of 2.89 µM. For the same compound, the TGI (SNB-75 [4]) was 7.44 µM, the CC50 (SNB-75 [4]; [9]) was greater than 100 µM and the GI50 (HCT-116) was greater than 100 µM. It also gave an LC50 (concentration giving 50% net cell kill) (HCT-116) greater than 100 µM, a TGI (HCT-116) greater than 100 µM and an Activity (M14) of 19.53%. It also gave a GI50 (HL-60(TB); read-out: GI50) of 6.48 µM, a CC50 (HL-60(TB); [9]) greater than 100 µM and a TGI (HL-60(TB); read-out: TGI) of 56.8 µM. For the same compound, the GI50 (HL-60(TB); read-out: pGI50 (converted)) was 1.62 µM, the CC50 (HL-60(TB); [10]) was greater than 100 µM and the TGI (HL-60(TB); read-out: pTGI (converted)) was 56.2 µM. It also gave an Activity (SF-268) of 37.84%, an Activity (DU-145) of 45.59% and an LC50 (50% lethal concentration) (SK-MEL-28) greater than 100 µM. It also gave a GI50 (SK-MEL-28; read-out: GI50) of 10.6 µM, a TGI (SK-MEL-28; read-out: TGI) greater than 100 µM and a GI50 (SK-MEL-28; read-out: pGI50 (converted)) of 10.5 µM. The CC50 (SK-MEL-28; [10]) was greater than 100 µM, the TGI (SK-MEL-28; read-out: pTGI) was greater than 100 µM and the GI50 (NCI/ADR-RES [5]) was 4.26 µM. For the same compound, the LC50 (NCI/ADR-RES [5]) was greater than 100 µM, the TGI (NCI/ADR-RES [5]) was 22.3 µM and the Activity (MDA-MB-435 [6]) was -10.2%. It also gave a GI50 (LOX IMVI) of 3.39 µM, a TGI (LOX IMVI) of 19.8 µM and a CC50 (LOX IMVI; [9]) greater than 100 µM. It also gave a GI50 (Malme-3M) of 2.07 µM, an LC50 (concentration killing 50% of cells present at time zero) (Malme-3M) greater than 100 µM and a TGI (Malme-3M) of 5.59 µM. The GI50 (U-251) was 3.12 µM, the TGI (U-251) was 11.8 µM and the CC50 (U-251; [9]) was greater than 100 µM. The Activity (NCI-H460) was 103.52%, the GI50 (OVCAR-8; read-out: GI50) was 6.56 µM and the CC50 (OVCAR-8; [9]) was greater than 100 µM. For the same compound, the TGI (OVCAR-8; read-out: TGI) was greater than 100 µM, the GI50 (OVCAR-8; read-out: pGI50 (converted)) was 8.51 µM and the CC50 (OVCAR-8; [10]) was greater than 100 µM. For the same compound, the TGI (OVCAR-8; read-out: pTGI) was greater than 100 µM, the GI50 (MDA-MB-435 [7]) was 3.61 µM and the TGI (MDA-MB-435 [7]) was 17.5 µM. For the same compound, the CC50 (MDA-MB-435 [7]; [9]) was greater than 100 µM, the GI50 (OVCAR-4; read-out: GI50) was 37.5 µM and the CC50 (OVCAR-4; [9]) was greater than 100 µM. It also gave a TGI (OVCAR-4; read-out: TGI) greater than 100 µM, a GI50 (OVCAR-4; read-out: pGI50 (converted)) of 37.2 µM and a CC50 (OVCAR-4; [10]) greater than 100 µM. The TGI (OVCAR-4; read-out: pTGI (converted)) was greater than 100 µM, the Activity (CAKI-1) was 110.64% and the Activity (SNB-75 [8]) was 24.26%.
